Test results published in paper PMC4152390 (Neuropharmacology, 2014).

Legend:
DAT = DAT (Rattus norvegicus, UniProt P23977); test: [3H]dopamine uptake inhibition in rat brain synaptosomes; assay type: biochemical; conditions: selectivity from uptake IC50 values at DAT and SERT
How it was run: (§1)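 Synaptosomes came from male Sprague-Dawley rats: striatum for DAT, and whole brain minus striatum and cerebellum for NET and SERT. Uptake ran in pH 7.4 Krebs-phosphate buffer (pargyline, BSA, ascorbate) with test compound, [3H]dopamine, [3H]norepinephrine or 5 nM [3H]serotonin, and unlabeled blockers of competing transporters. It was stopped by filtration and counted by scintillation.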

NET = NET (Rattus norvegicus, UniProt Q63380); test: [3H]norepinephrine uptake inhibition in rat brain synaptosomes; assay type: biochemical; conditions: read-out: [3H]Norepinephrine uptake, IC50 at NET; rat brain synaptosomes (whole brain minus striatum and cerebellum); 10 nM [3H]norepinephrine; mean±SD, n=3
How it was run: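 Rats killed by CO2; synaptosomes from whole brain minus striatum and cerebellum. Unlabeled blockers were added to prevent uptake by competing transporters. Tissue was added to Krebs-phosphate buffer (pH 7.4; 0.05 mM pargyline, 1 mg/mL BSA and ascorbic acid) containing test compound and [3H]norepinephrine. Rapid GF/B filtration, scintillation counting, % control uptake.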

DAT, NET and SERT = conditions: ref Baumann et al., 2013b; cited from earlier work
SERT = SERT (Rattus norvegicus, UniProt P31652); test: [3H]serotonin uptake inhibition in rat brain synaptosomes; assay type: biochemical; conditions: for IC50: read-out: [3H]Serotonin uptake, IC50 at SERT, rat brain synaptosomes (whole brain minus striatum and cerebellum), 5 nM [3H]serotonin, mean±SD, n=3
How it was run: as §1

ICR mice [1] = test: Locomotor activity; assay type: in vivo, mouse; conditions: for Doses producing significant increases in beam breaks compared to saline for the duration of the session (all time points): i.p., 10-min bins of 60-min session
How it was run: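 Male ICR mice got a single i.p. dose of test compound or saline (sterile saline vehicle, 10 ml/kg), n=8 per dose and n=16 for saline. Each was placed at once into a clear open-field chamber (47×25.5×22 cm) for a 60-min blinded session. Beam breaks were counted per 10-min bin and analysed by mixed-model ANOVA (time within, dose between), with p<0.05.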

ICR mice [2] = test: Functional observational battery; assay type: in vivo, mouse; conditions: i.p., 15 min post-injection, p<0.0033
How it was run: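 Male ICR mice (n=8 per group; a single saline group of n=16) got one i.p. dose of test compound in sterile saline (10 ml/kg). A modified EPA functional observational battery was scored 15 min post-injection by a blinded technician in weeks 2–3. Each measure was analysed by Kruskal–Wallis ANOVA by ranks, corrected for ties, with corrected alpha p<0.0033.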

ICR mice [3] = test: Locomotor activity with SCH23390 antagonist pretreatment; assay type: in vivo, mouse; conditions: SCH23390 0.03 mg/kg s.c., 60 min session
How it was run: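 In weeks 5 and 7, ICR mice got SCH23390 (0.03 mg/kg) or saline s.c. 30 min before an i.p. challenge with test compound or saline. Groups given the highest FOB dose were excluded, and the vehicle group was split between pretreatments. Total beam breaks were analysed by two-way ANOVA (dose × pretreatment).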

Sequence of NET (Q63380 1-617): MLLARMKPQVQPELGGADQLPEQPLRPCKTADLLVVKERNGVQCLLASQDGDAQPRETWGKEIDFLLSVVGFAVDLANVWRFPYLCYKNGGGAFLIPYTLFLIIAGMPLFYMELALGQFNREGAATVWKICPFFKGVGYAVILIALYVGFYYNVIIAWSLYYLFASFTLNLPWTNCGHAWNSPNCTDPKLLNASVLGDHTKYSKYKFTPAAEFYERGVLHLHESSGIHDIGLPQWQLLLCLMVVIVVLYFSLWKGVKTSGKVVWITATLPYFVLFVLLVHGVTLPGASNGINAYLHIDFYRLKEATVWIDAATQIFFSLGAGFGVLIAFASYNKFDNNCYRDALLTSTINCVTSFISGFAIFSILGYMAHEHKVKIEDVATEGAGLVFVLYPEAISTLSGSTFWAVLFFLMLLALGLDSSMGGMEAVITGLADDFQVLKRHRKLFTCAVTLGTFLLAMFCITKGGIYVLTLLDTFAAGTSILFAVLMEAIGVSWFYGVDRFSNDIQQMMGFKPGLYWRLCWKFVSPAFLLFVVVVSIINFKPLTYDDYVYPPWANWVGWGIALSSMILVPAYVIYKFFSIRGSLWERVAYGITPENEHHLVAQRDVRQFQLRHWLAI
Sequence of SERT (P31652 whole entry): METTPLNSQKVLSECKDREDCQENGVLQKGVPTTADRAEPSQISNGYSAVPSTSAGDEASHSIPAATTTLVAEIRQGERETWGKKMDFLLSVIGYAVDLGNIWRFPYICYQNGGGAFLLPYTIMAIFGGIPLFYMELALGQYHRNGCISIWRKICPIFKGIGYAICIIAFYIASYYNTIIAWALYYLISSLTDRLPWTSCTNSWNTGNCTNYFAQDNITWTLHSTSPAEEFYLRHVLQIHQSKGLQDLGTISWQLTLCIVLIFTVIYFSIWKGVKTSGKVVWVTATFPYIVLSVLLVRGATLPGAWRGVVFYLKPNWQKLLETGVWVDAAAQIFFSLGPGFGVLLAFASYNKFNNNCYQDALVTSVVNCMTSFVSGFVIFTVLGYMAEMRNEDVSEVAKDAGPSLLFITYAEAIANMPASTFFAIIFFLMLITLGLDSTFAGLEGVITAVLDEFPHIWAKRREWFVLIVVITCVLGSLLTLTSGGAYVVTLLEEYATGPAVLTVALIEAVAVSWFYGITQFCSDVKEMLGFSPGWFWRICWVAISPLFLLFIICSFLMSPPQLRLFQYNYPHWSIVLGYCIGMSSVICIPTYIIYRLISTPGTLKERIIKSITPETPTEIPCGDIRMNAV
Sequence of DAT (P23977 whole entry): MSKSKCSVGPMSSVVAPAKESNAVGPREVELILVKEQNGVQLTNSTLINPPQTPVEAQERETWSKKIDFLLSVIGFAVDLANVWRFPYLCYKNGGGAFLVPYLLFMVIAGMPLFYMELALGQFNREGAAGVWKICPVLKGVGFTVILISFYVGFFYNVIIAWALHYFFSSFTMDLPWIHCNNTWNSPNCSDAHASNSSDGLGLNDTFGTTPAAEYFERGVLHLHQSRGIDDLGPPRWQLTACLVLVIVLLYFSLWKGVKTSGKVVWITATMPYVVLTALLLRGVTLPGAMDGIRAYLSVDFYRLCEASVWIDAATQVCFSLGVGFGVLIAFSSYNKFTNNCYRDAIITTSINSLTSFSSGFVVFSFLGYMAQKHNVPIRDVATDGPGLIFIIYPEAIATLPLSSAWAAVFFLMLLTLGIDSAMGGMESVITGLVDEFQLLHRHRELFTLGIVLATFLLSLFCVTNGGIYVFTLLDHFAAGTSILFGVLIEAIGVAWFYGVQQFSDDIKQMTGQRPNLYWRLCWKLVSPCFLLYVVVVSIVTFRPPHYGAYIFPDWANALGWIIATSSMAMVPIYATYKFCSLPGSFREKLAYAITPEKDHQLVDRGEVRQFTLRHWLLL

Row | SMILES | DAT/SERT ratio (DAT) | IC50 (NET) [µM] | Activity in the release assay (DAT, NET and SERT) | fold weaker at blocking uptake of serotonin than catecholamine uptake (SERT; SERT versus DAT and NET uptake IC50) | IC50 (SERT) [µM] | Doses producing significant increases in beam breaks compared to saline for the duration of the session (all time points) (ICR mice [1]) [mg/kg] | Postinjection interval with significantly increased beam breaks (ICR mice [1]; 1.0 mg/kg i.p., 60-min session) [min] | Grooming: direction of difference from saline and doses at which significant (ICR mice [2]) [mg/kg] | Time from session start with significantly increased beam breaks (ICR mice [1]; 10.0 mg/kg i.p., 60-min session) [min] | Time from session start with significantly increased beam breaks (ICR mice [1]; 3.0 mg/kg i.p., 60-min session) [min] | Effect of SCH23390 plus saline on activity compared to saline/saline group (ICR mice [3])
1 | CCCC(C(=O)c1ccc2c(c1)OCO2)N1CCCC1 (centres unmarked) [MDPV, 3,4-methylenedioxypyrovalerone] | 806 | 0.0259 ± 0.0056 | not active | more than 100 fold | 3.31 ± 0.485 | 1.0 to 3.0 | – | – | – | – | –
2 | CCCC(C(=O)c1ccccc1)N1CCCC1 (stereo not drawn) [α-PVP, α-pyrrolidinovalerophenone] | >781 | 0.0142 ± 0.0012 | – | – | > 10 | 3.0 to 10.0 | 20 to 50 | – | – | – | –
3 | CC(C(=O)c1ccccc1)N1CCCC1 (stereo not drawn) [α-PPP, α-pyrrolidinopropiophenone] | >51 | 0.445 ± 0.0392 | – | – | > 10 | 30.0 | – | 30 | 50 | – | –
4 | CCC(C(=O)c1ccccc1)N1CCCC1 (stereo not drawn) [α-PBP, α-pyrrolidinobutiophenone] | >159 | 0.0915 ± 0.0128 | – | – | > 10 | 10.0 | – | – | – | 40 | –
5 | CN1CCc2cc(Cl)c(O)cc2[C@@H](c2ccccc2)C1 [SCH23390] | – | – | – | – | – | – | – | – | – | – | did not significantly affect activity
